Data: paper PMC6279241 (Science signaling, 2018)
Where a chain is given by its changes, count along the chain named. Numbered stars: 1 amine (or outer) side, 2 acyl side, 3 side chain; on linkers, the order of the positions; unused ones are H or OH. Bridge positions count the residues as written; N and C are the ends. Square brackets hold non-standard residues; d marks the D form. Peptide text beside a SMILES is read from it. * marks the point of attachment. Leu(3R-OH,Nα-propionyl) = CCC(=O)N[C@H](C(=O)*)[C@H](O)C(C)C; X1 = CC(C)[C@@H](O[*:3])[C@H](N[*:1])C(=O)[*:2]; NMeT = CN[C@H](C(=O)O)[C@@H](C)O; dPhLac = O=C(O)[C@H](O)Cc1ccccc1; NMeA = CN[C@@H](C)C(=O)O; NMeDha = C=C(NC)C(=O)O

Key:
[1] = biological target: T1, Gαq(Q209L) (Mus musculus, UniProt P21279, Q209L); experiment: SRE; assay type: cell-based; conditions: read-out: IC50, inhibition of transcriptional reporter driven by constitutively active Gαq; SRE(L) reporter
T1 sequence (P21279 1-359 Q209L): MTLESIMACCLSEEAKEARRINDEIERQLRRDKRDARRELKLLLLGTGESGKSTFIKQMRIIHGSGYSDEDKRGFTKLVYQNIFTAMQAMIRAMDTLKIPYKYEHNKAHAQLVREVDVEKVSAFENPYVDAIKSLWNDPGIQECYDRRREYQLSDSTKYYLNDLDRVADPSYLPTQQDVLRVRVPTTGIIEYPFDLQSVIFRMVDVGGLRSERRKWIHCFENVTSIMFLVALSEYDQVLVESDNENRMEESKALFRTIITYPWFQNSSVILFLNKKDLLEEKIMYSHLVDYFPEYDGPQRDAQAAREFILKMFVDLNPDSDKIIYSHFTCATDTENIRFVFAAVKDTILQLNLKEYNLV
Method in brief: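 Firefly luciferase signal from the Gα-driven transcriptional reporter was normalized to co-transfected Renilla luciferase from a constitutive promoter.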

[2] = system: Mel202 cells; experiment: Melanocytic pigmentation of Mel202 cells; assay type: cell-based, human; conditions: Mel202, 3 days, vs vehicle
Method in brief: (§1)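 Cells were treated with test compound for 3 days, then pelleted and examined macroscopically for pigmentation against vehicle (DMSO). Representative images are from one of 3 experiments, each in triplicate.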

[3] = biological target: T2, Gα13(Q226L) / LARG-RGS (Homo sapiens, UniProt Q14344, Q226L); assay type: cell-based; conditions: split luciferase
T2 sequence (Q14344 1-377 Q226L): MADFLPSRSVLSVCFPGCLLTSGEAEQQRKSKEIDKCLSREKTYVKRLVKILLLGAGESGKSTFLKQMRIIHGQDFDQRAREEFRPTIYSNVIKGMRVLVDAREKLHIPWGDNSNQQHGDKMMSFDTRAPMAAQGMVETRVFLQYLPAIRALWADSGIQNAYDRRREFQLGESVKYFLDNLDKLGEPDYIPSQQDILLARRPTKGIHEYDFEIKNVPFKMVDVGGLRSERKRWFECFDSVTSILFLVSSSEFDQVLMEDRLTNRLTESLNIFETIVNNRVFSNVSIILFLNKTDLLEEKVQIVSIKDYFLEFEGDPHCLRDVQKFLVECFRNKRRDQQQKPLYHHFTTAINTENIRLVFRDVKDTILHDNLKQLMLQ
Method in brief: (§2)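 Split click beetle green luciferase in transiently transfected HEK293 cells. The N-terminal fragment sat in the helical-domain αB-αC loop of wild type or Q226L Gα13. The C-terminal fragment was fused to the N-terminus of Gβ1 (with untagged Gγ2 co-transfected) or of the LARG RGS domain. Cells were treated 18 h with test compound or DMSO, then reconstituted luciferase activity was read. Triplicate wells; 3 experiments on different days.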

[4] = system: OCM-1A cells; experiment: Cell viability/proliferation; assay type: cell-based, human; conditions: even at 10 μM
Method in brief: (§3)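 Water-soluble tetrazolium salt (WST-8) viability assay run per the maker's protocol. Cells were grown in RPMI 1640 with 10% FBS and antibiotics at 37 °C, 5% CO2. Fold-change in viability over time was followed at increasing test compound concentrations, and EC50 was taken from concentration-response data. Mean ± SEM of 4 experiments, each in triplicate.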

[5] = system: OCM-1A cells; experiment: IP1 abundance; assay type: cell-based, human; conditions: BRAF(V600E)-driven
Method in brief: (§4)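 Homogeneous IP1 immunoassay (IP-One kit). Seeding was 10,000 Mel202, 20,000 92.1 or 20,000 OCM-1A cells per well. After overnight culture, cells got test compound or DMSO and were incubated until the next day. Stimulation buffer was added for 1 h, then IP1-d2 and anti-IP1 cryptate for 60 min at room temperature. IP1 was read from kit standard curves. Mean ± SEM of 4 experiments, each in triplicate.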

[6] = system: 92.1 cells; experiment: Flow cytometry of DNA content; assay type: cell-based, human; conditions: 92.1, 3 days
Method in brief: (§5)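 Cells were treated with test compound for 3 days, then stained with propidium iodide for DNA content and run on a FACScan flow cytometer. The sub-G1 fraction gave apoptosis; S- and G2/M-phase fractions gave proliferation. Mean ± SEM of 4 experiments. t-tests were corrected with the Holm-Sidak method.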

[7] = biological target: T3, Gα13(Q226L) / Gβ1γ2 (Homo sapiens, UniProt Q14344, Q226L); experiment: Split-luciferase complementation between Gβ1γ2 and constitutively active Gα13; assay type: cell-based
T3 sequence (Q14344 1-377 Q226L): T2 sequence (Q14344 1-377 Q226L)
Method in brief: as §2

[8] = system: OCM-1A cells; experiment: Morphology; assay type: cell-based, human; conditions: 3 days
Method in brief: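 Cells were treated with test compound for 3 days and imaged by phase contrast on an inverted microscope with a 10× objective. Representative fields are from one of 3 experiments.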

[9] = system: 92.1 cells; experiment: Immunofluorescence staining of melanocytic markers in 92.1 cells; assay type: cell-based, human
Method in brief: (§6)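 Immunofluorescence for TYR, DCT and PMEL. An equal volume of 2× fixative (PBS, 4% paraformaldehyde, 0.4% glutaraldehyde) was added to cells in growth medium for 15 min at 37 °C. Cells were permeabilized with 0.1% Triton X-100 for 5 min, blocked with 2% fish gelatin, and labelled with Alexa Fluor secondaries. The proportion of marker-positive cells was compared with Fisher's exact test. Representative of 3 experiments.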

[10] = system: OCM-1A cells; experiment: Flow cytometry of DNA content; assay type: cell-based, human; conditions: 3 days
Method in brief: as §5

[11] = system: Gαi/q; experiment: Attenuation of cannabinoid receptor-evoked inhibition of forskolin-induced cAMP; assay type: cell-based; conditions: read-out: IC50, attenuation of Gαi/q-mediated inhibition of forskolin-induced cAMP accumulation; Neuro2A, cannabinoid type 1 receptors, WIN 55,212-2
[12] = biological target: wild type Gα13 / Gβ1γ2 (Homo sapiens, UniProt Q14344); experiment: Split-luciferase complementation between Gβ1γ2 and wild type Gα13; assay type: cell-based
Chain of wild type Gα13 / Gβ1γ2 (P59768 2-68): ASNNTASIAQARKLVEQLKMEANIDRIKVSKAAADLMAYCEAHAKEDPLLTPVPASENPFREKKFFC
Chain of wild type Gα13 / Gβ1γ2 (P62873 whole entry, further chain): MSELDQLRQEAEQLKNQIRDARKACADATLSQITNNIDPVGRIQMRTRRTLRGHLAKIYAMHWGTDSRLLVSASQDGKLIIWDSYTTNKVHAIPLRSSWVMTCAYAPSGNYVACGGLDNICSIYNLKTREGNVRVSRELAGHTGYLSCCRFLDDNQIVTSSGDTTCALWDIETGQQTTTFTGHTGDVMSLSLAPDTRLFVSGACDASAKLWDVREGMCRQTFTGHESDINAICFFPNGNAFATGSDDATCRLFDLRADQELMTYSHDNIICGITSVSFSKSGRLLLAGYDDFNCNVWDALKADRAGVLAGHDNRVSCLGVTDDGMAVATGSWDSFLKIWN
Chain of wild type Gα13 / Gβ1γ2 (Q14344 whole entry): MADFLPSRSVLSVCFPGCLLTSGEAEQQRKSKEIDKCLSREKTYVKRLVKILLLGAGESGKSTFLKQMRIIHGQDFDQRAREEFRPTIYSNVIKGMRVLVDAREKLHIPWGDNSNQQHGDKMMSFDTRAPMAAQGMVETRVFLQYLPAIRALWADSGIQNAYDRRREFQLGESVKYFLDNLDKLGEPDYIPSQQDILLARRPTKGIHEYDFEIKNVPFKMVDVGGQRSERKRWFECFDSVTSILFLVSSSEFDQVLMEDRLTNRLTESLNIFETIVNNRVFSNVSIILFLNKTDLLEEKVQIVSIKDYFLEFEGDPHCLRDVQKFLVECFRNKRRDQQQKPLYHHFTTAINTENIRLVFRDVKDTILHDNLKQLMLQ
Method in brief: as §2

[13] = system: Mel202 cells; experiment: IP1 abundance; assay type: cell-based, human; conditions: Mel202, Gαq(Q209L)-driven
Method in brief: as §4

[14] = system: 92.1 cells; experiment: Cell viability/proliferation; assay type: cell-based, human; conditions: read-out: EC50, inhibition of proliferation (viability)
Method in brief: as §3

[15] = system: OCM-1A cells; experiment: Quantitative RT-PCR of PRC2-regulated genes in OCM-1A cells; assay type: cell-based, human; conditions: qRT-PCR
[16] = biological target: Gαi/q(Q204L) (Homo sapiens, UniProt P63096, H188P/K180P/K54R/Q204L/T187Y/V185I/V50I/V72L/Y69F); experiment: GTP hydrolysis; assay type: biochemical; conditions: FR 25 μM
Chain of Gαi/q(Q204L) (P63096 whole entry V50I/K54R/Y69F/V72L/K180P/V185I/T187Y/H188P/Q204L): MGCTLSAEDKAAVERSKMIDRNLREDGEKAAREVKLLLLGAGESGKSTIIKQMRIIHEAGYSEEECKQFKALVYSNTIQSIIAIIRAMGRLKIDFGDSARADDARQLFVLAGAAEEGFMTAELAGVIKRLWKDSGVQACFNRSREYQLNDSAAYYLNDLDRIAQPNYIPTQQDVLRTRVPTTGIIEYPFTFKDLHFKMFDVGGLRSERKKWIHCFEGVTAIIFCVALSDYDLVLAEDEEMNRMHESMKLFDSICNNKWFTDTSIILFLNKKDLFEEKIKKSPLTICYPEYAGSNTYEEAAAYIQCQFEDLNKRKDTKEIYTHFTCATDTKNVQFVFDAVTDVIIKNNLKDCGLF
Method in brief: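 His-tagged Gαi/q(Q204L) was expressed in E. coli; it is Gαi1 carrying eight Gαq-type substitutions. The protein (3 μM) was in 50 mM Tris-HCl pH 8.0, 5 mM MgCl2, 1 mM EDTA, 0.5 mM DTT. Reaction started with γ32P-GTP (100 nM final, 100 Ci/mmol); protein was in >10-fold excess. FR (25 μM final) or DMSO was added partway. Aliquots were quenched in 1N formic acid and resolved on PEI-cellulose TLC. Triplicate, ≥3 days, different protein preparations.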

[17] = system: 92.1 cells; experiment: IP1 abundance; assay type: cell-based, human; conditions: 92.1, Gαq(Q209L)-driven
Method in brief: as §4

[18] = system: Mel202 cells; experiment: Immunofluorescence staining of melanocytic markers in Mel202 cells; assay type: cell-based, human
Method in brief: as §6

[19] = biological target: T4, Gαq(Q209L) / Gβγ (Mus musculus, UniProt P21279, Q209L); experiment: Co-purification of endogenous Gβγ with affinity-tagged constitutively active Gαq; assay type: cell-based; conditions: FR 1 μM, 24 hours; n=3
T4 sequence (P21279 1-359 Q209L): T1 sequence (P21279 1-359 Q209L)
Method in brief: (§7)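 HEK293 cells were transfected with mouse Gαq, either wild type or Q209L. A FLAG-StrepII-StrepII tag flanked by Gly/Ser linkers was inserted between residues 124 and 125. After 24 h, cells got FR (1 μM) or DMSO for 24 h. They were lysed in 50 mM Tris pH 8.0, 100 mM NaCl, 5 mM EDTA, 1 mM MgCl2, 0.5% IGEPAL, ± 1 μM FR. StrepTactin then anti-FLAG purification at 4 °C. Immunoblot for FLAG and Gβ; 3 independent experiments.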

[20] = system: 92.1 cells; experiment: RNA-Seq gene expression in FR-treated 92.1 cells; assay type: cell-based, human; conditions: 92.1, 100 nM FR
[21] = system: Mel202 cells; experiment: Flow cytometry of DNA content; assay type: cell-based, human; conditions: Mel202, 3 days
Method in brief: as §5

[22] = biological target: T5, Gα13(Q226L) (Homo sapiens, UniProt Q14344, Q226L); experiment: SRE; assay type: cell-based; conditions: SRE(L) reporter
T5 sequence (Q14344 1-377 Q226L): T2 sequence (Q14344 1-377 Q226L)
Method in brief: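 SRE(L) promoter-driven firefly luciferase transcriptional reporter activated by constitutively active Gα13. Firefly signal was normalized to co-transfected Renilla luciferase expressed from a constitutive promoter.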

[23] = system: Mel202 cells; experiment: Cell viability/proliferation; assay type: cell-based, human; conditions: read-out: EC50, inhibition of proliferation (viability)
Method in brief: as §3

[24] = biological target: T6, wild type Gαq / Gβγ (Mus musculus, UniProt P21279); experiment: Co-purification of endogenous Gβγ with affinity-tagged wild type Gαq; assay type: cell-based; conditions: FR 1 μM, 24 hours; n=3
T6 sequence (P21279 1-359): T1 sequence (P21279 1-359 Q209L) with L209Q
Method in brief: as §7

[25] = biological target: Gαi/q(R54K) (Homo sapiens, UniProt P63096, H188P/K180P/T187Y/V185I/V50I/V72L/Y69F); experiment: Nucleotide exchange; assay type: biochemical; conditions: in vitro
Chain of Gαi/q(R54K) (Homo sapiens, UniProt P63096, H188P/K180P/T187Y/V185I/V50I/V72L/Y69F) (P63096 whole entry V50I/Y69F/V72L/K180P/V185I/T187Y/H188P): as the sequence (P63096 whole entry V50I/K54R/Y69F/V72L/K180P/V185I/T187Y/H188P/Q204L) above, with R54K, L204Q counted along it

[26] = system: Gαi/q(R54K); experiment: Attenuation of cannabinoid receptor-evoked inhibition of forskolin-induced cAMP; assay type: cell-based; conditions: Neuro2A
[27] = system: 92.1 cells; experiment: Melanocytic pigmentation of 92.1 cells; assay type: cell-based, human; conditions: 92.1, 3 days, vs vehicle
Method in brief: as §1

SMILES: C=C1C(=O)N[C@@H](C)C(=O)N(C)[C@@H](C)C(=O)N[C@@H]([C@H](OC(=O)[C@@H](NC(=O)CC)[C@H](O)C(C)C)C(C)C)C(=O)N(C)[C@@H]([C@@H](C)OC)C(=O)O[C@H](C(C)C)[C@H](NC(C)=O)C(=O)O[C@H](Cc2ccccc2)C(=O)N1C [FR, FR900359] (Ac-[X1][dPhLac][NMeDha]A[NMeA][X1](Leu(3R-OH,Nα-propionyl))[NMeT](Me); ester 1-C)
- IC50 [1]: 1 nM
- Melanocytic pigmentation [2]: increased
- Effect on interaction between constitutively active Gα13 and RGS domain of LARG [3]: lack of effect
- Effect on proliferation [4]: no effect
- Reduction of IP1 abundance [5]: ~ 2 fold
- Apoptosis (increased fraction of sub-G1/G0 cells) [6]: induced
- Cell cycle inhibition (decreased fraction of S- or G2/M-phase cells) [6]: induced
- Effect on interaction between constitutively active Gα13(Q226L) and Gβ1γ2 [7]: lack of effect
- Morphological changes [8]: no effect
- Increase in proportion of DCT-positive cells [9]: 3.5 fold
- Increase in proportion of PMEL-positive cells [9]: 6.8 fold
- Effect on cell cycle and apoptosis [10]: no effect
- IC50 [11]: 25 nM
- Effect on interaction between wild type Gα13 and Gβ1γ2 [12]: lack of effect
- Reduction of IP1 abundance [13]: > 50 fold
- EC50 [14]: 2 nM
- Expression of PRC2-regulated genes [15]: unaffected
- Correction of GTP hydrolysis defect of Gαi/q(Q204L) [16]: not corrected
- Reduction of IP1 abundance [17]: > 50 fold
- Increase in proportion of DCT-positive cells [18]: 1.6 fold
- Increase in proportion of PMEL-positive cells [18]: 3.9 fold
- Increase in proportion of TYR-positive cells [18]: 1.8 fold
- Increase of association between Gβγ and affinity-tagged constitutively active Gαq (co-purification) [19]: 9 fold
- Decrease in expression of BBC3/PUMA [20]: 3.5 fold
- Decrease in expression of PMAIP1/NOXA [20]: 2.5 fold
- Decrease in expression of p21CIP1 (CDKN1A) [20]: 3.0 fold
- Apoptosis (increased fraction of sub-G1/G0 cells) [21]: induced
- Cell cycle inhibition (decreased fraction of S- or G2/M-phase cells) [21]: induced
- Effect on transcriptional reporter driven by constitutively active Gα13 [22]: no effect
- EC50 [23]: 6 nM
- Increase of association between Gβγ and affinity-tagged wild type Gαq (co-purification) [24]: 19 fold
- Fold less potent toward Gαi/q(R54K) than Gαi/q (nucleotide exchange) [25]: > 10 fold
- Fold less potent toward Gαi/q(R54K) than Gαi/q (cAMP signaling in cells) [26]: ~ 30 fold
- IC50 ([26]; read-out: IC50, attenuation of Gαi/q(R54K)-mediated inhibition of forskolin-induced cAMP accumulation, cannabinoid type 1 receptors, WIN 55,212-2): ~800 nM
- Melanocytic pigmentation [27]: increased
